From article PMC4232467 (Nature chemical biology, 2014)
Converted amounts (≈) assume the structure as drawn.

What was measured:
Experiment in all cases: Susceptibility testing
Type in all cases: cell-based
[1] = tested on: Escherichia coli (TEM-3) ESBL producer; details: read-out: Minimum inhibitory concentrations (MICs; μg/mL) Escherichia coli (TEM-3)
Summary of the method: (§1)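 Broth susceptibility testing of clinical isolates resistant to third-generation cephalosporins, run and read per CLSI guidelines. […] Compounds were dissolved in DMSO and diluted into Mueller Hinton medium, with DMSO kept below 5%. Values are the average of three independent experiments.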

[2] = tested on: Enterobacter cloacae (AmpC overproducer); details: read-out: Minimum inhibitory concentrations (MICs; μg/mL) Enterobacter cloacae
Summary of the method: as §1

[3] = tested on: Citrobacter freundii (AmpC overproducer); details: read-out: Minimum inhibitory concentrations (MICs; μg/mL) Citrobacter freundii
Summary of the method: as §1

[4] = tested on: Escherichia coli (CTX-M-14) ESBL producer; details: read-out: Minimum inhibitory concentrations (MICs; μg/mL) Escherichia coli (CTX-M-14)
Summary of the method: as §1

What does the source list for `CO/N=C(\C(=O)N[C@@H]1C(=O)N2C(C(=O)O)=C(COC(C)=O)CS[C@H]12)c1csc(N)n1` [Cefotaxime, cefotaxime]?
MIC [1]: 8 µg/mL (≈ 17.6 µM); MIC [2]: 64 µg/mL (≈ 141 µM); MIC [3]: 16 µg/mL (≈ 35.1 µM); MIC [4]: 256 µg/mL (≈ 562 µM)
